Test results as given in ChEMBL document CHEMBL1142361, “Phenylglycine and phenylalanine derivatives as potent and selective HDAC1 inhibitors (SHI-1)” (Bioorg Med Chem Lett, 2008).
In brackets after ≈: the same amount, converted by molar mass.

Experiments:
[1] = tested on: HCT-116; assay: Antiproliferative activity against human HCT116 cells after 72 hrs; assay type: functional
[2] = target: Voltage-gated inwardly rectifying potassium channel KCNH2 (Homo sapiens, UniProt Q12809); assay: Inhibition of human ERG
[3] = Log D at pH 7 by HPLC; assay type: physicochemical; details: buffer
[4] = Aqueous solubility at pH 7 by HPLC; assay type: physicochemical; details: buffer
How it was run: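 A 200 µM sample in PBS-buffered water at pH 7 was agitated 24 h at room temperature and then filtered. A 100 µM reference was fully dissolved in MeOH:MeCN:DMSO (8:1:1). Both were run by the same high-throughput HPLC method, and the peak areas were compared to give the dissolved concentration. The assay caps at 200 µM.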

Chain of Voltage-gated inwardly rectifying potassium channel KCNH2 (Q12809 whole entry): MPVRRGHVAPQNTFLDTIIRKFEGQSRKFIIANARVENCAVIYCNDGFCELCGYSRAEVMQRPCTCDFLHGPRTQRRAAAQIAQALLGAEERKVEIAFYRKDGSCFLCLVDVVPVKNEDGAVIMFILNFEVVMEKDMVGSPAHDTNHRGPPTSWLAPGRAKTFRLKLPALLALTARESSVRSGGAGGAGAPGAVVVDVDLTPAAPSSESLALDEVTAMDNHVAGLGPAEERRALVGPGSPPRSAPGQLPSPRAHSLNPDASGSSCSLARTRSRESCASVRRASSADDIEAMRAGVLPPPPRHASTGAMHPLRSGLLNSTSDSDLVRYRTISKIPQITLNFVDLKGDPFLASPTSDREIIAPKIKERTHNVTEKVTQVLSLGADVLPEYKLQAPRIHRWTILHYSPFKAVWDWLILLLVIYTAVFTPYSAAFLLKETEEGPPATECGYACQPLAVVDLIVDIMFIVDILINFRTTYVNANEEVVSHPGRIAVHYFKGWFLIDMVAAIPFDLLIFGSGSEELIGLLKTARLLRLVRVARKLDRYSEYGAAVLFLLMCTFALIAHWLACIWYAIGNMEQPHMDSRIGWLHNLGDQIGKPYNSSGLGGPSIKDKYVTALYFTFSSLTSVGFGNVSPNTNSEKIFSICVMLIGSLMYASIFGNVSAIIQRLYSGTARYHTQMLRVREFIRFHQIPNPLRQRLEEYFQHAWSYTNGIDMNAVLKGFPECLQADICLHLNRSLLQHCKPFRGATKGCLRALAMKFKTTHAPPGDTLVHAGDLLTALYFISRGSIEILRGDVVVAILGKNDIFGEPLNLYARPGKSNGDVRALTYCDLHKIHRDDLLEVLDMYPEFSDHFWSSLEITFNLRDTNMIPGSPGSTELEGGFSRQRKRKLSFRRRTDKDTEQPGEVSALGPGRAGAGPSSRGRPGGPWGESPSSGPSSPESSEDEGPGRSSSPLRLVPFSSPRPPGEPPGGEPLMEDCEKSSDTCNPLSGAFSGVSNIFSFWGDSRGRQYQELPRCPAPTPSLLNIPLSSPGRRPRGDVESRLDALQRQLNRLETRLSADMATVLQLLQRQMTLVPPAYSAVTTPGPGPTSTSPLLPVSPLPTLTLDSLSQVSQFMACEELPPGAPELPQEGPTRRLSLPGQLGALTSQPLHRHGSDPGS

| Structure (SMILES) | Activity [1] [nM] | other results |
| --- | --- | --- |
| CNC(=O)C(NC(C)=O)c1ccc(C(=O)Nc2cc(-c3cccs3)ccc2N)cc1 (stereo unspecified) | 620 |  |
| CNC(=O)[C@H](N)c1ccc(C(=O)Nc2cc(-c3cccs3)ccc2N)cc1 | 420 |  |
| CN(C)C(=O)C(N)c1ccc(C(=O)Nc2cc(-c3cccs3)ccc2N)cc1 (stereo unspecified) | 420 |  |
| CCOC(=O)C(N)c1ccc(C(=O)Nc2cc(-c3cccs3)ccc2N)cc1 (stereo unspecified) | 1100 | IC50 [2]: 5.7 µM |
| NC(=O)[C@@H](N)Cc1ccc(C(=O)Nc2cc(-c3cccs3)ccc2N)cc1 | 260 |  |
| CNC(=O)[C@@H](N)c1ccc(C(=O)Nc2cc(-c3cccs3)ccc2N)cc1 | 480 |  |
| CNC(=O)C(NS(C)(=O)=O)c1ccc(C(=O)Nc2cc(-c3cccs3)ccc2N)cc1 (stereo unspecified) | 780 |  |
| NC(=O)C(N)c1ccc(C(=O)Nc2cc(-c3cccs3)ccc2N)cc1 (stereo unspecified) | 350 | logD [3]: 1.49; solubility [4]: 185 µM (≈ 67.8 µg/mL) |
